Assay results of several laboratories.
Protocols differ between the studies behind these lines.
RET V804M: Proto-oncogene tyrosine-protein kinase receptor Ret (RET, Homo sapiens, UniProt P07949, V804M)
RET: Proto-oncogene tyrosine-protein kinase receptor Ret (RET, Homo sapiens, UniProt P07949)

`Nc1ncc(-c2nc(N3CCOCC3)nc(N3CCOCC3)n2)c(C(F)F)n1` gave a remaining binding of 73% (RET V804M; binding; competition with immobilised ligand; 10 µM).
For `N#CC1(c2ccccn2)CCN(Cc2cc(C(=O)O)c(=O)n3ccccc23)CC1`, the remaining binding was 100% (Proto-oncogene tyrosine-protein kinase receptor Ret (RET, Homo sapiens, UniProt P07949, V804L); cell-free assay; competition with immobilised ligand; 1 µM).
With `O=C(Cn1cc(C=C2C(=O)NC(=O)NC2=O)c2ccccc21)Nc1ccccc1` the remaining activity was 110% (RET; enzyme activity; inhibitor; radiometric; 10 µM).
The remaining binding of `Cc1nn(C)cc1-c1nc2c(N3CCN(Cc4ccc(Cl)cc4)CC3)c(Cl)cnc2[nH]1` is reported as 22% (RET V804M; binding; competition with immobilised ligand; 1 µM).
The remaining signal of `O=c1[nH]c2ccccc2n1C1CCN(Cc2ccc(-c3[nH]c4cc5ncnc5cc4nc3-c3ccccc3)cc2)CC1` is reported as 96.7% (RET; cell-free assay; 0.5 µM).
For `C#Cc1n[nH]c2c(-c3cn(C(C)c4ccccn4)c(=O)[nH]c3=O)cc(F)cc12` (stereo not shown), the inhibition was 8.7% (RET; enzyme activity; inhibitor; 1 µM).
The remaining activity of `O=C1NC(=O)N(c2ccccc2)C(=O)C1=CNc1ccc2[nH]c(=O)[nH]c2c1` is reported as 90.6% (RET; enzyme activity; inhibitor; radiometric; 10 µM).
The inhibition of `C#Cc1n[nH]c2c(-c3cn([C@@H](C)c4ccccc4)c(=O)[nH]c3=O)cc(F)cc12` is reported as 2.3% (RET V804M; enzyme activity; inhibitor; 0.1 µM).
With `Cn1cc(-c2cc(F)cc(N3CCn4c(cc5c4CCCC5)C3=O)c2CO)cc(Nc2ccc(N3CCN(C4COC4)CC3)cn2)c1=O` the inhibition was 11% (RET; enzyme activity; inhibitor; 0.1 µM).
`Cn1cncc1[C@@](O)(COc1ccc(C#N)cc1-c1ccc(OC(F)(F)F)cc1)c1ccc(C#N)cc1` gave a remaining binding of 98% (Proto-oncogene tyrosine-protein kinase receptor Ret (RET, Homo sapiens, UniProt P07949, M918T); cell-free assay; competition with immobilised ligand; 1 µM).
